Test results reported in ChEMBL document CHEMBL4765427, “A low toxic CRM1 degrader: Synthesis and anti-proliferation on MGC803 and HGC27” (Eur J Med Chem, 2020).
Calls of active or inactive are those of the source. The rule behind the calls is not given here.

Experiments:
[1] = biological target: Exportin-1 (Homo sapiens) (UniProt O14980); test: Induction of CRM1 degradation in human HGC-27 cells assessed as reduction in CRM1 expression at 5 uM measured after 24 hrs in presence of proteasome inhibitor bortezomib by Western blot analysis; format: cell-based
Exportin-1 (Homo sapiens), sequence (O14980 whole entry): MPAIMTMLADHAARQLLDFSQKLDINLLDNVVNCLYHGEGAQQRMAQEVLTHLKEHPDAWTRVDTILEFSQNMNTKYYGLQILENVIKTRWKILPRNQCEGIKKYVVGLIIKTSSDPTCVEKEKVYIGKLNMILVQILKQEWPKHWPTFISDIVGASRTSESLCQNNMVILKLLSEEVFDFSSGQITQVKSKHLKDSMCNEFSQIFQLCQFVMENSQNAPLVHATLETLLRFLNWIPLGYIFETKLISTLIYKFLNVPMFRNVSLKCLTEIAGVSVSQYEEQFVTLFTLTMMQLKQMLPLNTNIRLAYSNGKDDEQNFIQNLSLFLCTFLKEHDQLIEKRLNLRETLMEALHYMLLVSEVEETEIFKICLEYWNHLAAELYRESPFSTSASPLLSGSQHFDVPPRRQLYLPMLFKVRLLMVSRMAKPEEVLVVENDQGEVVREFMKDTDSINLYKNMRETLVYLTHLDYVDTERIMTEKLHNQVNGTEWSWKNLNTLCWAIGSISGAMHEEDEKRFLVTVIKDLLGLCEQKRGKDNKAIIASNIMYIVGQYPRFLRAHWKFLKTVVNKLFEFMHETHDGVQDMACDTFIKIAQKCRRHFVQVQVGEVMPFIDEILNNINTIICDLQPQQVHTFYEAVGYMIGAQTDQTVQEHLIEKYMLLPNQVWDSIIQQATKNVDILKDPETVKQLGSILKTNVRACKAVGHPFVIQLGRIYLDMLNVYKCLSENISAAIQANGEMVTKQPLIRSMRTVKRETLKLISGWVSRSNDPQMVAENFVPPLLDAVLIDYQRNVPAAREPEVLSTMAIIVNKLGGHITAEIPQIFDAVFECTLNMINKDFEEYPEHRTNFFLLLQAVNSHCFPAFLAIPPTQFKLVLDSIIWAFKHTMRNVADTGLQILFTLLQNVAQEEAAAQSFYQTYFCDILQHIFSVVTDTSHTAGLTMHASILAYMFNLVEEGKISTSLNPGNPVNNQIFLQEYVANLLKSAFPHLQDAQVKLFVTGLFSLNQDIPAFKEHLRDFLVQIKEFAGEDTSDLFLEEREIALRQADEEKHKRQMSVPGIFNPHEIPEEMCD

[2] = biological target: Cellular tumor antigen p53 (Homo sapiens) (UniProt P04637); test: Induction of p53 cytoplasmic translocation in human MGC-803 cells assessed as increase in p53 bound BCL2 expression at 10 uM measured after 6 hrs in presence of proteasome inhibitor MG132 by DAPI staining based immunofluorescence assay; settings: filed as modulator
Cellular tumor antigen p53 (Homo sapiens), sequence (P04637 whole entry, looked up): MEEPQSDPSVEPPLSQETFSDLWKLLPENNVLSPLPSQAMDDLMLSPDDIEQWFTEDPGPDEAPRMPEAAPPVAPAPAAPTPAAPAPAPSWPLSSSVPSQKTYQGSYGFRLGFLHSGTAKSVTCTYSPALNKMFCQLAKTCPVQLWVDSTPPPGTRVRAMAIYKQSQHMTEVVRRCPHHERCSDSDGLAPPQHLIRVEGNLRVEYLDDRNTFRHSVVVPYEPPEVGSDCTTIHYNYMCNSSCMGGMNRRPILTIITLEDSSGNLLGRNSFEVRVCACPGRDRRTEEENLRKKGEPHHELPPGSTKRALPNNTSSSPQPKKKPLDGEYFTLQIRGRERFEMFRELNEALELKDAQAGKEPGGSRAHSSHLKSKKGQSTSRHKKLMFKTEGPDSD

[3] = biological target: Exportin-1 (Homo sapiens) (UniProt O14980); test: Induction of CRM1 degradation in human MGC-803 cells assessed as reduction in CRM1 expression at 5 uM measured after 24 hrs in presence of proteasome inhibitor bortezomib by Western blot analysis; format: cell-based
[4] = biological target: Exportin-1 (Homo sapiens) (UniProt O14980); test: Induction of CRM1 degradation in human HGC-27 cells assessed as reduction in CRM1 expression at 5 uM measured after 24 hrs by Western blot analysis; format: cell-based
Summary of the method: (§1)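 MGC803 and HGC27 cells were exposed to 5 μM compound for 24 h with or without 0.05 μM MG132. CRM1 protein was measured by Western blot on RIPA lysates, with BCA normalization, SDS-PAGE/PVDF transfer and ECL detection.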

[5] = biological target: Exportin-1 (Homo sapiens) (UniProt O14980); test: Induction of CRM1 degradation in human MGC-803 cells assessed as reduction in CRM1 expression at 5 uM measured after 24 hrs in presence of proteasome inhibitor MG132 by Western blot analysis; format: cell-based; summary of the method: as §1
[6] = biological target: Exportin-1 (Homo sapiens) (UniProt O14980); test: Induction of CRM1 degradation in human MGC-803 cells assessed as reduction in CRM1 expression measured after 24 hrs by Western blot analysis; format: cell-based
[7] = biological target: Cellular tumor antigen p53 (Homo sapiens) (UniProt P04637); test: Induction of p53 cytoplasmic translocation in human MGC-803 cells at 5 uM measured after 6 hrs in presence of proteasome inhibitor MG132 by DAPI staining based immunofluorescence assay; format: cell-based; settings: filed as modulator, dose 10.0 µM, in the assay text read “at 10 uM” for “at 5 uM”
Summary of the method: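 Cells pretreated ±0.05 μM MG132 for 1 h, then compound for 6 h. Fixed in 4% paraformaldehyde for 30 min, permeabilized with 0.1% Triton X-100 for 10 min, blocked with 10% normal goat serum for 30 min. Stained with p53 antibody (green) and DAPI nuclei, imaged by confocal microscopy.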

[8] = biological target: Cellular tumor antigen p53 (Homo sapiens) (UniProt P04637); test: Induction of p53 cytoplasmic translocation in human MGC-803 cells at 5 uM measured after 24 hrs in presence of proteasome inhibitor MG132 by immunoprecipitation method; format: cell-based; settings: filed as modulator, dose 10.0 µM, in the assay text read “at 10 uM” for “at 5 uM”
Summary of the method: (§2)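 Cells pretreated with 0.05 μM MG132 for 1 h, then exposed to compound for 24 h. Proteins co-precipitated with anti-p53 antibody and detected by immunoblot.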

[9] = biological target: Cellular tumor antigen p53 (Homo sapiens) (UniProt P04637); test: Induction of p53 cytoplasmic translocation in human MGC-803 cells assessed as increase in p53 bound BCL-XL expression at 10 uM measured after 6 hrs in presence of proteasome inhibitor MG132 by DAPI staining based immunofluorescence assay; settings: filed as modulator
[10] = biological target: Exportin-1 (Homo sapiens) (UniProt O14980); test: Induction of CRM1 degradation in human HGC-27 cells assessed as reduction in CRM1 expression measured after 24 hrs by Western blot analysis; format: cell-based; settings: dose 1.25-10 µM
[11] = biological target: Exportin-1 (Homo sapiens) (UniProt O14980); test: Induction of CRM1 degradation in human MGC-803 cells assessed as increase in p53 accumulation in nucleus at 10 uM measured after 6 hrs by DAPI staining based immunofluorescence assay; format: cell-based
Summary of the method: (§3)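 MGC803 cells were exposed to 10 μM compound for 0 or 6 h. They were fixed in 4% paraformaldehyde for 30 min, permeabilized with 0.1% Triton X-100 for 10 min and blocked with 10% goat serum for 30 min. Staining used anti-Ranbp1 or anti-p53 (green) with DAPI nuclei, and nuclear localization was imaged by confocal microscopy.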

[12] = biological target: Exportin-1 (Homo sapiens) (UniProt O14980); test: Induction of CRM1 degradation in human MGC-803 cells assessed as reduction in CRM1 expression at 5 uM measured after 24 hrs by Western blot analysis; format: cell-based; summary of the method: as §1
[13] = biological target: Exportin-1 (Homo sapiens) (UniProt O14980); test: Induction of CRM1 degradation in human MGC-803 cells assessed as increase in Ranbp1 accumulation in nucleus at 10 uM measured after 6 hrs by DAPI staining based immunofluorescence assay; format: cell-based; summary of the method: as §3
[14] = biological target: Cellular tumor antigen p53 (Homo sapiens) (UniProt P04637); test: Induction of p53 cytoplasmic translocation in human MGC-803 cells assessed as increase in p53 bound BCL2 expression at 5 uM measured after 24 hrs in presence of proteasome inhibitor MG132 by immunoprecipitation method; format: cell-based; settings: filed as modulator, dose 10.0 µM, in the assay text read “at 10 uM” for “at 5 uM”; summary of the method: as §2
[15] = biological target: Exportin-1 (Homo sapiens) (UniProt O14980); test: Induction of CRM1 degradation in human HGC-27 cells assessed as reduction in CRM1 expression at 5 uM measured after 24 hrs in presence of proteasome inhibitor MG132 by Western blot analysis; format: cell-based; summary of the method: as §1
[16] = biological target: Cellular tumor antigen p53 (Homo sapiens) (UniProt P04637); test: Induction of p53 cytoplasmic translocation in human MGC-803 cells assessed as increase in p53 bound BCL-XL expression at 5 uM measured after 24 hrs in presence of proteasome inhibitor MG132 by immunoprecipitation method; format: cell-based; settings: filed as modulator, dose 10.0 µM, in the assay text read “at 10 uM” for “at 5 uM”; summary of the method: as §2
MGC-803 = test: Antiproliferative activity against human MGC-803 cells by MTT assay; format: functional, cell-based
Summary of the method: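 They were seeded at 5×10⁴/well and cultured overnight, then exposed to compound for 24 h. MTT (5 mg/mL solution) was added for 4 h at 37 °C, formazan was dissolved in DMSO, and absorbance was read at 490 nm. Each experiment was run three times.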

| Compound | Activity [1] | Activity [2] | Activity [3] | Activity [4] | Activity [5] | Activity [6] | Activity [7] | Activity [8] | Activity [9] | Activity [10] | Activity [11] | Activity [12] | Activity [13] | Activity [14] | Activity [15] | Activity [16] | IC50 (MGC-803) [µM] |
| --- | --- | --- | --- | --- | --- | --- | --- | --- | --- | --- | --- | --- | --- | --- | --- | --- | --- |
| Cc1ccc(C(C)C)c(OC[C@H]2CC=CC(=O)O2)c1 | inactive | Active | inactive | Active | inactive | Dose-dependent effect | Active | Active | Active | Dose-dependent effect | Active | Active | Active | Active | inactive | Active |  |
| O=C1C=CC[C@H](COc2ccc3c(c2)OCO3)O1 |  |  |  |  |  |  |  |  |  |  |  |  |  |  |  |  | 12 |
| O=c1[nH]cc(F)c(=O)[nH]1 [FLUOROURACIL] |  |  |  |  |  |  |  |  |  |  |  |  |  |  |  |  | 24.8 |
